In ChEMBL document CHEMBL5154634, “A Modular Synthetic Route Involving N-Aryl-2-nitrosoaniline Intermediates Leads to a New Series of 3-Substituted Halogenated Phenazine Antibacterial Agents” (J Med Chem, 2021):
pIC50: −log10 of the molar value. Converted amounts (≈) assume the structure as drawn. The source made the active and inactive calls. The calls are words filed in the database; no cut-off is given here.

Tests used:
Enterococcus faecium = assay: Antibacterial activity against vancomycin-resistant Enterococcus faecium ATCC 700221 assessed as bacterial growth inhibition incubated for 16 hrs by broth microdilution susceptibility test; type: functional
Method in brief: (§1)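 CLSI broth microdilution with 11 twofold dilutions (0.05–50 μM). Medium was LB for the staphylococci and BHI for VRE 700221. About 10^5 cells per well from a log-phase culture. […] DMSO vehicle up to 0.5% v/v. At least three independent experiments.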

Staphylococcus aureus [1] = assay: Antibacterial activity against methicillin-resistant Staphylococcus aureus clinical isolate 2 assessed as bacterial growth inhibition; type: functional
Staphylococcus aureus [2] = assay: Induction of iron starvation in methicillin-resistant Staphylococcus aureus BAA-1707 biofilms assessed as upregulation of isdB gene expression at 1 uM incubated for 4 hrs by RT-qPCR analysis; type: functional
Method in brief: (§2)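 MRSA BAA-1707 grown in TSB with 0.5% glucose to OD600 ~0.8–1.0, then biofilms formed 20 h at 37 °C statically in gelatin-coated 24-well plates. Biofilms treated 4 h at 37 °C with compound (1 μM or 1/10 MBEC) or DMSO vehicle. RNA extracted; only RIN ≥7 samples used. One-step SYBR RT-qPCR; ΔCT normalised to ptaA. Three independent experiments.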

Staphylococcus aureus [3] = assay: Antibacterial activity against methicillin-resistant Staphylococcus aureus 129 assessed as bacterial growth inhibition; type: functional
HeLa = assay: Cytotoxicity against human HeLa cells assessed as reduction in cell viability incubated for 24 hrs by LDH release assay; type: toxicity, cell-based
Method in brief: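 HeLa cells in DMEM with 10% FBS, treated at 70–80% confluence with 25, 50 and 100 μM for 24 h. LDH in supernatant measured by 30 min reaction at room temperature, then stop solution and absorbance at 490 nm. Controls: 2% Triton X-100 (maximum), medium only, DMSO vehicle. Three independent experiments.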

Staphylococcus aureus [4] = assay: Antibacterial activity against methicillin-resistant Staphylococcus aureus 147 assessed as bacterial growth inhibition; type: functional
Staphylococcus aureus [5] = assay: Antibacterial activity against methicillin-resistant Staphylococcus aureus BAA-44 assessed as bacterial growth inhibition incubated for 16 hrs by broth microdilution susceptibility test; type: functional; method in brief: as §1
Staphylococcus aureus [6] = assay: Antibacterial activity against methicillin-resistant Staphylococcus aureus 138 assessed as bacterial growth inhibition; type: functional
[7] = tested on: Mycobacterium tuberculosis; assay: Antibacterial activity against Mycobacterium tuberculosis CDC1551 assessed as bacterial growth inhibition incubated for 5 days by luminescence based analysis; type: functional; details: CDC1551, 120 h, time 5 day
Method in brief: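 Bioluminescent Mtb-lux CDC1551 reporter grown in Middlebrook 7H9 with 0.05% Tween 80, 10% OADC and kanamycin to OD600 0.4–0.8, then diluted to OD600 0.02. Added to twofold drug dilutions (0.003–200 μM). Incubated 5 days at 37 °C, 5% CO2. Luminescence read against 1% DMSO and 10 μM rifampicin controls to give % growth inhibition. MIC taken from a modified Gompertz fit.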

Staphylococcus aureus [8] = assay: Induction of iron starvation in methicillin-resistant Staphylococcus aureus BAA-1707 biofilms assessed as upregulation of isdB gene expression at 1/10XMBEC incubated for 4 hrs by RT-qPCR analysis; type: functional; method in brief: as §2
Staphylococcus aureus [9] = assay: Antibacterial activity against methicillin-resistant Staphylococcus aureus 156 assessed as bacterial growth inhibition; type: functional
[10] = tested on: Staphylococcus epidermidis; assay: Antibiofilm activity against methicillin-resistant Staphylococcus epidermidis ATCC 35984 biofilms assessed as biofilm killing at 3.13 uM measured by CBD assay; type: functional
Staphylococcus aureus [11] = assay: Induction of iron starvation in methicillin-resistant Staphylococcus aureus BAA-1707 biofilms assessed as upregulation of sfaA gene expression at 1 uM incubated for 4 hrs by RT-qPCR analysis; type: functional; method in brief: as §2
Staphylococcus aureus [12] = assay: Induction of iron starvation in methicillin-resistant Staphylococcus aureus BAA-1707 biofilms assessed as upregulation of sbnC gene expression at 1 uM incubated for 4 hrs by RT-qPCR analysis; type: functional; method in brief: as §2
[13] = tested on: Staphylococcus epidermidis; assay: Antibiofilm activity against methicillin-resistant Staphylococcus epidermidis ATCC 35984 biofilms assessed as reduction of viable biofilm cells at MBEC measured by CBD assay; type: functional
Method in brief: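 After the Calgary biofilm device assay, treated and untreated pegs were removed, sonicated 30 min in PBS and plated for CFU per peg. Log10 reduction of viable biofilm cells at the MBEC determined by comparison with untreated pegs. At least three independent experiments.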

Cc1cccc2nc3c(O)c(Br)c(Cl)c(Br)c3nc12
MIC (Enterococcus faecium): 0.1 µM (≈ 0.0402 µg/mL)
MIC (Staphylococcus aureus [1]): 0.06 µM (≈ 0.0241 µg/mL)
Activity (Staphylococcus aureus [2]): Active
MIC (Staphylococcus aureus [3]): 0.06 µM (≈ 0.0241 µg/mL)
pIC50 (HeLa): < 4.00
MIC (Staphylococcus aureus [4]): 0.06 µM (≈ 0.0241 µg/mL)
MIC (Staphylococcus aureus [5]): 0.08 µM (≈ 0.0322 µg/mL)
MIC (Staphylococcus aureus [6]): 0.06 µM (≈ 0.0241 µg/mL)
MIC [7]: 1.59 µM (≈ 0.64 µg/mL)
Activity (Staphylococcus aureus [8]): Active
MIC (Staphylococcus aureus [9]): 0.06 µM (≈ 0.0241 µg/mL)
Activity [10]: 99.999%
Activity (Staphylococcus aureus [11]): Active
Activity (Staphylococcus aureus [12]): Active
Activity [13]: 3.65 log10CFU
